Bioassay records from PubChem BioAssay.
Rows were chosen to be rich in hits. Some 1.4% of all compounds tested hit in one or more screens of this group.
CAL PDZ FP-1: inhibitors of human CAL PDZ peptide binding | purified CAL PDZ, TMR-peptide fluorescence polarization, 1 h | inhibition, % at 24.9 µM | hit rate 0.92% among 300,000 | AID 602252;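 active = mean inhibition of at least 30% with at least half of replicates also reaching 30%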;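 also: 0% = DMSO neutral control and 100% = excess unlabeled competitor peptide PRC23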
DDE Tn6 FP inh: disrupts Tn6 cyclic peptide binding to fibrin D-Dimer-E complex. Fibrin DD(E) TRITC-Tn6 fluorescence polarization displacement. inhibition, % at 8.3 µM. hit rate 0.21% among 370,000;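 active = inhibition above a per-campaign cutoff: mean of compounds within control limits plus 3 SD, cut at about 15% in these data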;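 also: 0% = median of all compound wells on the plate and 100% = blocking peptide control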
Target sequence (P02675 whole entry, looked up): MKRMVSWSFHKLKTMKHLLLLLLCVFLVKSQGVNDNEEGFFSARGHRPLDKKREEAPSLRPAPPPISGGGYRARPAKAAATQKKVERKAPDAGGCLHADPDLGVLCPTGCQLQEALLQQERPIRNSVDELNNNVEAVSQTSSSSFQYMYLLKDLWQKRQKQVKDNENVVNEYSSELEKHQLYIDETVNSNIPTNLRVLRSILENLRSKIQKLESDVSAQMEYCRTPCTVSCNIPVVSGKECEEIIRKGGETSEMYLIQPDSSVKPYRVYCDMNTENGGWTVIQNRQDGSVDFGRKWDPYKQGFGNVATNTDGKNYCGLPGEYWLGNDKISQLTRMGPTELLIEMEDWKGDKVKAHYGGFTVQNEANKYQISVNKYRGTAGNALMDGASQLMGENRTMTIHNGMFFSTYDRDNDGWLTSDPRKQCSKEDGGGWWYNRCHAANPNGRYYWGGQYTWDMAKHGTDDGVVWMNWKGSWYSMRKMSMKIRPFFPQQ
CAL PDZ FP-2: human CAL PDZ-peptide interaction inhibition | Q9HD26 | purified CAL PDZ, TMR-peptide fluorescence polarization, 1 h | inhibition, % at 20 µM | hit rate 0.02% among 330,000 | AID 504414;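 active = highest replicate inhibition of at least 40%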;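 also: plate controls were DMSO neutral control wells for no effect and unlabeled competitor peptide control wells for full effect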
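material = purified tagged CAL PDZ domain construct (CerCALP) | buffer or medium = sodium phosphate/NaCl buffer pH 7.4 with TCEP, IgG, Thesit | reagent = TMR-labelled reporter peptide T*-PRC34 bound in PDZ groove | incubation = 1 h room-temperature incubation prior to read | measured by = fluorescence polarization (mP) | evaluation = percent inhibition from loss of millipolarization | control set = unlabelled peptide and DMSO controls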
Arrestin-AP2 inh: human beta-arrestin and AP2 interaction inhibition; FITC-arrestin peptide / GST-AP2 beads, flow cytometry; AP2 beta2 appendage carries R879A mutation; inhibition, % at 10 µM; hit rate 0.31% among 340,000;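 active = inhibition above a set limit, near 3 SD of compounds lacking own fluorescence, cut at about 54% in these data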;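 also: plate controls were DMSO wells for no effect and 5 µM unlabelled arrestin peptide for full effect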
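System: GST-AP2 R879A bound to glutathione beads, E. coli-expressed. Also added: 50 nM FITC-arrestin peptide. Schedule: compound with beads 12 min RT, then probe 1 h RT. Signal: bead flow cytometry, FITC channel. Read-out basis: percent response.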
Tn7 DDE FP: inhibitors of Tn7 peptide binding to human fibrin DD(E); FP displacement of FITC-Tn7 peptide from fibrin DD(E); 0% = median of compound wells per plate; inhibition, % at 8.3 µM; P02675; hit rate 0.13% among 370,000;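 active = inhibition above the mean of compounds falling within the control limits plus 3 SD of them, cut at about 14% in these data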;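 also: 0% = plate median of compound wells and 100% = 10 µM Aha-Tn7 peptide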
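Assay system: human fibrin DD(E). Input: DD(E) 2 µM final. Medium: Tris buffer with calcium and detergent, pH 7.8. Compound dosing: single point at 8.3 µM. Timing: 10 min plus 3 h, room temperature. Technique: fluorescence polarization of the labelled Tn7 tracer. Read-out: percent inhibition. Replicates: singlicate testing.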
Starred values were filed as active, the others as inactive; . = not tested or not shown.

SMILES | CAL PDZ FP-1 | DDE Tn6 FP inh | CAL PDZ FP-2 | Arrestin-AP2 inh | Tn7 DDE FP
COc1ccccc1C(=O)Nc1cccc2nc(C)ccc12 | 82.0* | 3.7 | 8.1 | -3.7 | 5.0
COc1ccccc1CNC(=O)C/C(C)=N/NC(=O)Cc1ccc(Cl)cc1 | -5.5 | -5.9 | -1.1 | 28.9 | -2.5
CC(NC(=O)c1ccc(CS(C)(=O)=O)cc1)c1ccc(-n2ccnc2)cc1 (stereo not given) | -1.4 | 0.9 | -0.1 | -1.6 | 1.8
CCOC(=O)C1CCN(c2ccc(-c3cccs3)nn2)CC1 | 93.2* | 3.3 | . | -6.4 | -4.0
CN(CC(=O)Nc1cc(Cl)ccc1C#N)C1CCS(=O)(=O)C1 (stereo not given) | 84.6* | 0.7 | -0.7 | -8.7 | -4.3
CC(=O)NC(Cc1cc(C)ccc1C)C(=O)N1CCN(C(=O)Nc2ccc(C(C)=O)cc2)CC1 (stereo not given) | -2.3 | 8.1 | -3.7 | 26.1 | 14.6*
O=C(CNC1CCCCC1)Nc1ccc([N+](=O)[O-])cc1C(=O)Nc1ccccc1F | 62.6* | -1.4 | -1.7 | -5.3 | 3.0
O=C(OC12CCCN(C1)/C(=C/c1ccc(Cl)cc1)C2)C1CCCCC1 (stereo not given) | . | -5.3 | . | . | -6.8
O=C(C1CC(=O)N(c2ccc3c(c2)OCCO3)C1)N1CCN(S(=O)(=O)c2ccc(F)cc2)CC1 (stereo not given) | 68.1* | 7.7 | -1.9 | -3.6 | -2.1
COc1ccc(CN(C)CC#Cc2ccccc2)c(OC)c1 | . | -6.8 | . | . | 4.1
Cc1[nH]nc2c1C(c1ccccc1)N(Cc1ccccc1)C2=O (stereo not given) | . | 3.6 | . | . | -0.1
O=C(NCC(c1ccccc1)c1ccccc1)[C@H](Cc1c[nH]c2ccccc12)NC1(C(=O)NC2CCCCC2)CCC1 | . | 0.9 | . | . | -8.2
CCCC(=O)N1CCC[C@]2(CC[C@@H](CCC#N)O2)C1 | . | -1.4 | . | . | 2.6
CCN(CC)C(=O)CC[C@H]1CC[C@]2(CCCN(C(=O)C3CCCC3)C2)O1 | . | 2.0 | . | . | 1.4
COC(=O)[C@]12C[C@H](CC(=O)NCC3CCCCC3)C(=O)N(Cc3ccc(Cl)cc3Cl)C1=C[C@H](C1CCCC1)O[C@@H]2C | . | -1.4 | . | . | 3.3
NN=C1c2ccccc2C(=O)C1C(=O)C(c1ccccc1)c1ccccc1 (stereo not given) | . | 18.8* | -5.4 | 27.6 | -4.2
COc1c(Cl)cc(Br)c(OC)c1C(=O)NC(=O)Nc1nc(C)cc(C)n1 | 82.8* | 1.1 | -0.5 | -2.3 | -3.1
CCOC(=O)c1c(C)nc2c(c1-c1ccccc1)C(=O)c1ccccc1-2 | -1.0 | 1.7 | -0.3 | 0.6 | -1.2
COc1cc(/C=N/NC(N)=S)cc(Br)c1OCc1ccccc1F | 123.7* | 1.0 | -1.0 | -0.5 | -4.6
COc1ccc(N2CCN(C(=S)NCc3ccc(C)cc3)CC2)cc1 | 31.5* | -4.3 | 0.0 | -9.5 | -0.1
Cc1ccccc1NNC(=O)C(=O)NNc1ccccc1C | 32.8* | 5.8 | -0.8 | 5.3 | -1.7
COC(=O)[C@]12C[C@H](CC(=O)NCc3ccc(OC)c(OC)c3)C(=O)N(Cc3ccco3)C1=C[C@H](C(C)(C)C)O[C@@H]2C | . | -0.2 | . | . | 5.8
Cc1ccc(N(C)C(=O)C2CCCN2S(=O)(=O)c2cccc3nsnc23)cc1 (stereo not given) | 69.8* | -9.0 | 0.6 | 4.9 | 2.5
CCOC(=O)/C(C)=N/NC(=O)c1ccc([N+](=O)[O-])cc1 | -5.8 | 3.7 | -2.9 | -3.6 | -4.0
CC1CCCCN1C(=O)COc1ccc2ccc(=O)oc2c1 (stereo not given) | -2.2 | 1.7 | -1.4 | 11.2 | 3.2
SMILES | CAL PDZ FP-1 | DDE Tn6 FP inh | CAL PDZ FP-2 | Arrestin-AP2 inh | Tn7 DDE FP
CCN1CCN(C(c2cccnc2)c2c(NC(=O)c3ccco3)sc(C)c2C)CC1 (stereo not given) | 46.0* | 11.8 | 0.1 | -4.4 | -6.8
COCCCn1c(=O)c2sccc2n2c(CCCC(=O)NCc3cccc(OC)c3)nnc12 | 46.8* | -3.0 | -1.5 | -1.4 | -0.9
O=C(Nc1cccc(Br)c1)OC1CC2CC1[C@H]1CCCCN1[C@H]2Cc1ccccc1 (stereo not given in full) | . | 0.1 | . | . | -5.8
Cc1ccc2ccc(C(Nc3ccccc3)c3ccccc3)c(O)c2n1 (stereo not given) | . | -0.5 | . | . | 0.4
OC(CNCc1ccc2c(c1)OCO2)COc1ccc(F)cc1 (stereo not given) | -6.0 | -1.9 | -1.5 | -2.1 | -1.6
CCOc1ccc(NC(=O)CC2C(=O)N(c3cccc(OC)c3)C(=O)N2CCOC)cc1 (stereo not given) | 59.0* | 10.0 | -2.3 | -4.2 | 3.7
Cc1nc(SCC(=O)N2CCN(C(=O)c3cccs3)CC2)c2c(C)c(C)sc2n1 | 0.3 | 1.9 | -1.2 | -2.3 | -5.2
CC(C)CNC(=S)NC1CCCC1 | 139.5* | -6.6 | . | 3.8 | 2.1
O=C(Nc1nc2ncccn2c1-c1ccc(F)c(F)c1)c1ccccc1 | . | 2.8 | . | . | -2.3
CN1CCN(C(=O)C23CC4CC(CC(C4)C2)C3)CC1 | . | -3.2 | . | . | 2.1
CC(/C=N/NC(=O)c1ccncc1)=C\c1ccccc1 | -0.7 | -1.3 | -5.8 | -0.5 | -7.0
O=C(CSc1nnc(CNC(=O)c2ccccc2F)o1)NCc1ccco1 | 61.7* | 1.1 | -1.1 | -8.6 | -5.0
Cc1cc([N+](=O)[O-])nn1CC(=O)N(C)Cc1ccccc1 | -5.1 | -10.5 | . | 2.5 | -4.0
CCCCOc1cccc(C(=O)NCCc2ccccc2-c2ccccc2CCC(=O)NCc2ccccc2)c1 | . | 1.4 | . | . | -4.1
CSc1cccc(NC(=O)C(=O)NCc2ccccc2)c1 | -1.2 | -3.9 | -0.3 | 11.5 | 7.0
CCOC(=O)N1CCN(C(=O)C[C@H]2C[C@@]3(C(=O)OC)C(=C[C@H](C(C)(C)C)O[C@@H]3C)N(Cc3ccc4c(c3)OCO4)C2=O)CC1 | . | 1.5 | . | . | -0.8
Cc1ccc(C(=O)NC2CCCN(c3ccc(C(F)(F)F)cn3)C2)cn1 (stereo not given) | 44.9* | 7.8 | 0.2 | -4.0 | -1.9
O=C(NCc1cccnc1)C1CC2c3ccccc3C1c1ccccc12 (stereo not given) | -2.6 | -4.7 | -2.1 | 0.4 | -5.9
Cc1ccc(-c2n[nH]c(=S)c3ccccc23)cc1S(=O)(=O)NCC1CCCO1 (stereo not given) | 38.5* | -3.6 | -3.6 | 17.3 | 0.1
O=C(COC(=O)c1cnccn1)Nc1ncc(C(F)(F)F)cc1Cl | 54.5* | -0.9 | -1.2 | 0.6 | 0.0
O=S1(=O)c2c(NCc3ccco3)cccc2Oc2ccccc2CN1Cc1cn(Cc2ccc(Cl)cc2)nn1 | . | 4.9 | . | . | 7.0
CCOc1ccccc1NC(=O)C(=O)N/N=C/c1cc(Br)ccc1O | 67.3* | -3.9 | -0.4 | 0.1 | -0.5
